Experimental data taken from ChEMBL document CHEMBL4765336, “Discovery of coumarin derivatives as potent and selective cyclin-dependent kinase 9 (CDK9) inhibitors with high antitumour activity” (Eur J Med Chem, 2020).

What was measured:
[1] = target: CDK9/cyclin T1 (Homo sapiens, UniProt P50750); assay: Inhibition of CDK9/Cyclin T1 (unknown origin) preincubated for 20 mins followed by ATP addition and measured after 120 mins in presence of [33P-gamma] ATP by hotspot kinase assay; assay type: protein-complex assay
Sequence of CDK9/cyclin T1 (O60563 whole entry): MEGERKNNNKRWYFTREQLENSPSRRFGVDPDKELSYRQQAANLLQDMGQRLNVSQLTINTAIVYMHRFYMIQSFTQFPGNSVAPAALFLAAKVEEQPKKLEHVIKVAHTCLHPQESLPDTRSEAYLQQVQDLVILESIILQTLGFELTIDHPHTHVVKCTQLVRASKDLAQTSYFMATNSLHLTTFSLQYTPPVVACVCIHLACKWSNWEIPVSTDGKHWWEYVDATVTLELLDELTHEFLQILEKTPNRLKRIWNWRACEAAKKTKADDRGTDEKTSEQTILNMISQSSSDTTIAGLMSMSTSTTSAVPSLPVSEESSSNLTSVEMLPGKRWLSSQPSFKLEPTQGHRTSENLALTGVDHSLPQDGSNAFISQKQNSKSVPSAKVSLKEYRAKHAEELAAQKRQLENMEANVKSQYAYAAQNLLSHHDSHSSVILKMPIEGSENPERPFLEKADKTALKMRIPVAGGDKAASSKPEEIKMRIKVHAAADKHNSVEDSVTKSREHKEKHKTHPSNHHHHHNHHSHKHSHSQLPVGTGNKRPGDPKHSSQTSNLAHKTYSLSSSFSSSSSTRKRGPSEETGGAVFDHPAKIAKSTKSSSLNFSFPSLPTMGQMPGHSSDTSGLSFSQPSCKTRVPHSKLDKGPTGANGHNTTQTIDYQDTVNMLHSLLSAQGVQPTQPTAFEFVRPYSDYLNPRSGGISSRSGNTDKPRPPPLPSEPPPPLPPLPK
Sequence of CDK9/cyclin T1 (P50750 whole entry): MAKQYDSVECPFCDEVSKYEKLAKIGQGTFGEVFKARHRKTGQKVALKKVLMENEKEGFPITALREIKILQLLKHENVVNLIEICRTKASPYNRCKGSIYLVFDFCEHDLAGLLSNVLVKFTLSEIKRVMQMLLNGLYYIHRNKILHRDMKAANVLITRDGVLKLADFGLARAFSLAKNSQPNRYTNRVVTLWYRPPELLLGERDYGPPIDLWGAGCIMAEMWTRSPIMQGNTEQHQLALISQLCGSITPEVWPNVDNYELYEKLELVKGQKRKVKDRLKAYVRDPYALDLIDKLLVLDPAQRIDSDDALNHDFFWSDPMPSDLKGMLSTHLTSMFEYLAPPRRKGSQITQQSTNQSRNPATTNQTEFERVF

[2] = system: MV4-11; assay: Antiproliferative activity against human MV4-11 cells assessed as inhibition of cell growth incubated for 72 hrs by Celltiter-Glo luminescent assay; assay type: functional, cell-based; details: MV4-11, 72 h
Summary of the method: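 Cells seeded in growth medium and held overnight at 37 °C; medium-only wells served as background. DMSO stocks were diluted in medium to 3× final and added; cells incubated 72 h at 37 °C, 5% CO2. Viability read by CellTiter-Glo luminescence after 60 min at room temperature. IC50 from curve fit, mean of duplicate.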

[3] = target: CDK2/Cyclin A2 (Homo sapiens, UniProt P24941); assay: Inhibition of CDK2/Cyclin A (unknown origin) preincubated for 20 mins followed by ATP addition and measured after 120 mins in presence of [33P-gamma] ATP by hotspot kinase assay; assay type: protein-complex assay
Summary of the method: (§1)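 Radiometric filter-binding assay: kinase and substrate in 20 mM Hepes pH 7.5, 10 mM MgCl2, 1 mM EGTA, 0.02% Brij35, 0.02 mg/mL BSA, 0.1 mM Na3VO4, 2 mM DTT, 1% DMSO. Compound (top 1/10/27 μM, 3-fold serial dilutions) preincubated 20 min at 25 °C. ATP plus [γ-33P]ATP added to 10 μM final, reacted 120 min at 25 °C. IC50 from curve fit, duplicate mean.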

[4] = target: CDK2/Cyclin A2 (Homo sapiens) (UniProt P24941+P20248); assay: Inhibition of CDK2/Cyclin A (unknown origin) assessed as enzyme activity at 1 uM preincubated for 20 mins followed by ATP addition and measured after 120 mins in presence of [33P-gamma] ATP by hotspot kinase assay relative to control; assay type: protein-complex assay; parameters: scale not given: the % may be the effect or the level left; details: time 140.0 min
Summary of the method: (§2)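 Radiometric filter-binding kinase assay, buffer pH 7.5 with 10 mM MgCl2 and 1% DMSO. Compound tested at a single 1.0 μM, preincubated 20 min at 25 °C. Reaction started with ATP/[γ-33P]ATP at 10 μM final, run 120 min at 25 °C. Remaining % enzyme activity reported, n=2.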

[5] = organism: Homo sapiens; assay: Selectivity index, ratio of IC50 for CDK2/Cyclin A (unknown origin) to IC50 for CDK9/Cyclin T1 (unknown origin)
[6] = target: CDK9/Cyclin K (Homo sapiens, UniProt P50750); assay: Inhibition of CDK9/Cyclin K (unknown origin) preincubated for 20 mins followed by ATP addition and measured after 120 mins in presence of [33P-gamma] ATP by hotspot kinase assay; assay type: protein-complex assay
Sequence of CDK9/Cyclin K (P50750 whole entry): as above
Sequence of CDK9/Cyclin K (O75909 whole entry, further chain): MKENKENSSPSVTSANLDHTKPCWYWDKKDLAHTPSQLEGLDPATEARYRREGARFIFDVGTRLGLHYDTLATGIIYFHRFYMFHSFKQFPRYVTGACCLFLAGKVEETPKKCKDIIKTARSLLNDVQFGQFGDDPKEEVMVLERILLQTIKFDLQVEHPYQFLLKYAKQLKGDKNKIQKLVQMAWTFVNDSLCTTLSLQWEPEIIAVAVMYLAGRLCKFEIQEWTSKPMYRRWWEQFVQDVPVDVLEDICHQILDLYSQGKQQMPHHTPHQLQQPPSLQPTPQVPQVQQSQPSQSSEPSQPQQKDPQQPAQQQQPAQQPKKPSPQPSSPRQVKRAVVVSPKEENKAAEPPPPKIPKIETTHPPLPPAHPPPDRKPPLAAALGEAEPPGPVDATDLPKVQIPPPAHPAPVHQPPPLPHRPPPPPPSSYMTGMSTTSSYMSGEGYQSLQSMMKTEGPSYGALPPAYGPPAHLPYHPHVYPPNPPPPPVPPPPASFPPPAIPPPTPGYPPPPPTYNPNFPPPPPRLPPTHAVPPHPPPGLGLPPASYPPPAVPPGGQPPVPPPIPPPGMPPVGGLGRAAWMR
Summary of the method: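 HotSpot radioisotope filter-binding assay. Kinase and substrate were mixed at room temperature in 20 mM Hepes pH 7.5 with 10 mM MgCl2, 1 mM EGTA, 0.02% Brij35, 0.02 mg/mL BSA, 0.1 mM Na3VO4, 2 mM DTT and 1% DMSO. Compound was added in a 3-fold dilution series starting at 1, 10 or 27 μM and preincubated 20 min at 25 °C. ATP plus [γ-33P]ATP (10 μM final) was then added for 120 min at 25 °C. IC50 from curve fit, duplicate mean.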

[7] = target: Cyclin-dependent kinase 7/ cyclin H (Homo sapiens, UniProt P50613); assay: Inhibition of CDK7/Cyclin H (unknown origin) preincubated for 20 mins followed by ATP addition and measured after 120 mins in presence of [33P-gamma] ATP by hotspot kinase assay; assay type: protein-complex assay; summary of the method: as §1
Sequence of Cyclin-dependent kinase 7/ cyclin H (P51946 whole entry): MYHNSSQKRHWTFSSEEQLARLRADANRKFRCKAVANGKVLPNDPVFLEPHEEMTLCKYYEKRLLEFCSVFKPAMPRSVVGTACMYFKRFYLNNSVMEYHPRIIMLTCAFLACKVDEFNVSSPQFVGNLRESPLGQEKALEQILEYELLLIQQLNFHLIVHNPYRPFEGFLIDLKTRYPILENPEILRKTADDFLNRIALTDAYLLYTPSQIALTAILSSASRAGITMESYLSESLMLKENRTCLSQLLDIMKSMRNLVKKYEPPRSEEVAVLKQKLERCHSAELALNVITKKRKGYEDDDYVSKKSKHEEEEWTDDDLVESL
Sequence of Cyclin-dependent kinase 7/ cyclin H (P50613 whole entry): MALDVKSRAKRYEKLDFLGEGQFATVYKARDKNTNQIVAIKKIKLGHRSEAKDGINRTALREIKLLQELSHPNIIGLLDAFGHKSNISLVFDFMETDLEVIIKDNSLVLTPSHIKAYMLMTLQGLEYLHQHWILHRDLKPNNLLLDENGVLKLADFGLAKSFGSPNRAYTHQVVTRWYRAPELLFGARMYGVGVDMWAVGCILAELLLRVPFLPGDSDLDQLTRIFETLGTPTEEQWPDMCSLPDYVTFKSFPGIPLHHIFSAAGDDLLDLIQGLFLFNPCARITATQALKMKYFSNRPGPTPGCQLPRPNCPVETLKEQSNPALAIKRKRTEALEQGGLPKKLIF

[8] = system: MV4-11; assay: Antitumor activity against human MV4-11 cells xenografted in Balb/c nude mouse assessed as reduction in tumor volume at 40 mg/kg, iv administered once daily for 21 days (reference value: 1.00 g); assay type: functional; details: time 21 day
[9] = target: CDK9/cyclin T1 (Homo sapiens) (UniProt O60563+P50750); assay: Inhibition of CDK9/Cyclin T1 (unknown origin) assessed as enzyme activity at 1 uM preincubated for 20 mins followed by ATP addition and measured after 120 mins in presence of [33P-gamma] ATP by hotspot kinase assay relative to control; assay type: protein-complex assay; parameters: scale not given: the % may be the effect or the level left; details: time 140.0 min; summary of the method: as §2
[10] = Metabolic stability in human liver microsomes assessed as half life at 1 uM incubated up to 60 mins in presence of NADPH by LC-MS/MS analysis; assay type: ADME, Microsome
Summary of the method: (§3)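 Liver microsomes (0.5 mg/mL) incubated at 37 °C with compound at 1.0 μM final, 3 mM MgCl2 and 1 mM NADPH in 100 mM PBS pH 7.4. Samples taken at 0, 5, 15, 30, 60 min; remaining parent measured by LC-MS/MS. k = −slope, T1/2 = 0.693/k, CLint = k/microsomal protein concentration. Midazolam served as control.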

[11] = Metabolic stability in human liver microsomes assessed as intrinsic clearance at 1 uM incubated up to 60 mins in presence of NADPH by LC-MS/MS analysis; assay type: ADME, Microsome; details: read-out: CLH; summary of the method: as §3
[12] = Metabolic stability in monkey liver microsomes assessed as half life at 1 uM incubated up to 60 mins in presence of NADPH by LC-MS/MS analysis; assay type: ADME, Macaca mulatta, Microsome; details: rhesus monkey; summary of the method: as §3
[13] = Metabolic stability in monkey liver microsomes assessed as intrinsic clearance at 1 uM incubated up to 60 mins in presence of NADPH by LC-MS/MS analysis; assay type: ADME, Macaca mulatta, Microsome; details: rhesus monkey, read-out: CLH; summary of the method: as §3
[14] = Metabolic stability in dog liver microsomes assessed as half life at 1 uM incubated up to 60 mins in presence of NADPH by LC-MS/MS analysis; assay type: ADME, Canis lupus familiaris, Microsome; summary of the method: as §3
[15] = Metabolic stability in dog liver microsomes assessed as intrinsic clearance at 1 uM incubated up to 60 mins in presence of NADPH by LC-MS/MS analysis; assay type: ADME, Canis lupus familiaris, Microsome; details: read-out: CLH; summary of the method: as §3
[16] = Metabolic stability in rat liver microsomes assessed as half life at 1 uM incubated up to 60 mins in presence of NADPH by LC-MS/MS analysis; assay type: ADME, Microsome; summary of the method: as §3
[17] = Metabolic stability in rat liver microsomes assessed as intrinsic clearance at 1 uM incubated up to 60 mins in presence of NADPH by LC-MS/MS analysis; assay type: ADME, Microsome; details: read-out: CLH; summary of the method: as §3

| SMILES | IC50 [1] [nM] | IC50 [2] [nM] | IC50 [3] [nM] | Activity [4] [%] | also measured |
| --- | --- | --- | --- | --- | --- |
| CC(=O)c1c(N2CCOCC2)c2ccc(Nc3nccc(-c4c(F)cccc4F)n3)cc2oc1=O | 267 | > 10000 |  |  |  |
| COc1cc(F)ccc1-c1ccnc(Nc2ccc3c(N4CCOCC4)cc(=O)oc3c2)n1 | 18.2 | 2280 | 1330 |  |  |
| COc1ccccc1-c1ccnc(Nc2ccc3c(N4CCOCC4)c(C(C)=O)c(=O)oc3c2)n1 | 3.1 | 1010 | 1280 |  |  |
| CCN1CCN(c2c(C(C)=O)c(=O)oc3cc(Nc4nccc(-c5ccc(F)cc5OC)n4)ccc23)CC1 | 10.5 | 740 |  | 61.8 |  |
| COc1ccccc1-c1cc(Nc2ccc3c(N4CCOCC4)c(C(C)=O)c(=O)oc3c2)ncn1 | 210 | > 10000 | 3420 |  |  |
| COc1cccc(-c2ccnc(Nc3ccc4c(N5CCOCC5)c(C(C)=O)c(=O)oc4c3)n2)c1 | 18.4 | 1490 |  | 54.1 |  |
| COc1cc(F)ccc1-c1ccnc(Nc2ccc3c(N4CCCCC4)c(C(C)=O)c(=O)oc3c2)n1 | 6.5 | 730 |  | 73.1 |  |
| COc1cc(F)ccc1-c1nc(Nc2ccc3c(N4CCN(C)CC4)c(C(C)=O)c(=O)oc3c2)ncc1Cl | 1.7 | 1390 | 642 |  |  |
| COc1cccc(F)c1-c1ccnc(Nc2ccc3c(N4CCOCC4)c(C(C)=O)c(=O)oc3c2)n1 | 13.7 | 520 |  | 58.7 |  |
| COc1cc(F)ccc1-c1nc(Nc2ccc3c(N4CCOCC4)c(C(C)=O)c(=O)oc3c2)ncc1Cl | 3.6 | 1010 | 401 |  |  |
| CCC(=O)c1c(N2CCOCC2)c2ccc(Nc3nccc(-c4ccc(F)cc4OC)n3)cc2oc1=O | 3.6 | 430 | 1090 |  |  |
| CCN1CCN(c2c(C(C)=O)c(=O)oc3cc(Nc4ncc(F)c(-c5ccc(F)cc5OC)n4)ccc23)CC1 | 1.2 | 550 | 305 |  |  |
| COc1cc(F)ccc1-c1nc(Nc2ccc3c(N4CCCNCC4)c(C(C)=O)c(=O)oc3c2)ncc1F | 1.6 | 420 | 496 |  |  |
| CC(=O)c1c(C)c2ccc(Nc3nccc(-c4cccnc4)n3)cc2oc1=O | 184 | 12900 | 1210 |  | Ratio IC50 [5]: 7; IC50 [6]: 235 nM; IC50 [7]: > 27000 nM |
| CC(=O)c1c(N2CCOCC2)c2ccc(Nc3nccc(-c4ccccc4)n3)cc2oc1=O | 228 |  |  |  |  |
| COc1ccccc1-c1ccnc(Nc2ccc3c(N4CCOCC4)cc(=O)oc3c2)n1 | 47.2 | 4570 |  | 57.9 |  |
| Nc1ccn([C@@H]2O[C@H](CO)[C@@H](O)[C@@H]2O)c(=O)n1 [CYTARABINE] |  |  |  |  | Activity [8]: 0.26 g |
| CC(=O)c1c(N2CCOCC2)c2ccc(Nc3cc(-c4ccccc4)ncn3)cc2oc1=O |  |  |  |  | Activity [9]: 104% |
| COc1ccc(-c2ccnc(Nc3ccc4c(N5CCOCC5)c(C(C)=O)c(=O)oc4c3)n2)cc1 | 81.7 | 6490 |  | 21.6 |  |
| CCc1ccccc1-c1ccnc(Nc2ccc3c(N4CCOCC4)c(C(C)=O)c(=O)oc3c2)n1 | 66.5 | 9840 |  | 40.5 |  |

| SMILES | IC50 [1] [nM] | IC50 [2] [nM] | IC50 [3] [nM] | Activity [4] [%] | also measured |
| --- | --- | --- | --- | --- | --- |
| COc1ccc(F)cc1-c1ccnc(Nc2ccc3c(N4CCOCC4)c(C(C)=O)c(=O)oc3c2)n1 | 21.8 | 1740 |  | 49.6 |  |
| COc1ccccc1-c1cc(Nc2ccc3c(C)c(C(C)=O)c(=O)oc3c2)ncn1 | 37.6 | > 10000 |  | 64.5 |  |
| CCC(=O)c1c(N2CCOCC2)c2ccc(Nc3ncc(F)c(-c4ccc(F)cc4OC)n3)cc2oc1=O | 0.7 | 420 | 338 |  |  |
| CC(=O)c1c(N2CCOCC2)c2ccc(Nc3nccc(-c4ccccc4C(F)(F)F)n3)cc2oc1=O | 2490 |  |  |  |  |
| COc1cc(F)ccc1-c1nc(Nc2ccc3c(N4CCN(C)CC4)c(C(C)=O)c(=O)oc3c2)ncc1F | 1.5 | 400 | 336 |  |  |
| CCc1ccccc1-c1cc(Nc2ccc3c(N4CCOCC4)c(C(C)=O)c(=O)oc3c2)ncn1 |  |  |  |  | Activity [9]: 90% |
| COc1ccccc1-c1ccnc(Nc2ccc3c(C)c(C(C)=O)c(=O)oc3c2)n1 | 6.5 | 10200 | 451 |  |  |
| COc1cccc(-c2ccnc(Nc3ccc4c(N5CCOCC5)c(C(C)=O)c(=O)oc4c3)n2)c1OC |  | 5070 |  |  | Activity [9]: 51.7% |
| CC(=O)c1c(N2CCOCC2)c2ccc(Nc3nccc(-c4ccccc4[N+](=O)[O-])n3)cc2oc1=O | 2340 | > 10000 |  |  |  |
| COc1cc(F)ccc1-c1nc(Nc2ccc3c(N4CCOCC4)cc(=O)oc3c2)ncc1F | 1.6 | 3110 |  | 22 |  |
| COc1ccccc1-c1ccnc(Nc2ccc3c(N4CCNCC4)cc(=O)oc3c2)n1 | 25.3 | 1340 | 3660 |  |  |
| COc1ccccc1-c1ccnc(Nc2ccc3c(N4CCCNCC4)cc(=O)oc3c2)n1 | 11.7 | 1680 | 2060 |  |  |
| COc1cc(F)ccc1-c1ccnc(Nc2ccc3c(N4CCN(C)CC4)c(C(C)=O)c(=O)oc3c2)n1 | 16.4 | 520 |  | 74.8 |  |
| Cc1ncc2n1-c1ccc(Cl)cc1C(c1ccccc1F)=NC2 [MIDAZOLAM] |  |  |  |  | half-life at 1 µM [10]: 12.1 min; microsomal CLint at 1 µM [11]: 287 µL/min/mg; half-life at 1 µM [12]: 6.29 min; microsomal CLint at 1 µM [13]: 551 µL/min/mg; half-life at 1 µM [14]: 2.31 min; microsomal CLint at 1 µM [15]: 1500 µL/min/mg; half-life at 1 µM [16]: 3.82 min; microsomal CLint at 1 µM [17]: 908 µL/min/mg |
| CC(=O)c1c(N2CCOCC2)c2ccc(Nc3nccc(-c4ccccc4C)n3)cc2oc1=O | 489 |  |  |  |  |
| CC(=O)c1c(N2CCOCC2)c2ccc(Nc3cc(-c4ccccc4C)ncn3)cc2oc1=O |  |  |  |  | Activity [9]: 92.2% |
| CC(=O)c1c(N2CCOCC2)c2ccc(Nc3cc(-c4ccccc4C(F)(F)F)ncn3)cc2oc1=O |  |  |  |  | Activity [9]: 106% |
| CCc1c(N2CCOCC2)c2ccc(Nc3nccc(-c4ccccc4OC)n3)cc2oc1=O | 67.3 | 4720 | 10900 |  |  |
| COc1ccc(-c2ccnc(Nc3ccc4c(N5CCOCC5)c(C(C)=O)c(=O)oc4c3)n2)c(OC)c1 | 54.2 | 820 |  | 46.3 |  |
